Data published in paper PMC2908238 (Journal of neurochemistry, 2010).

Columns and labels:
[1] = Electron microscopy, morphology of assemblies; assay type: physicochemical; settings: EM, 10 µM peptide, pH 7.4, 25°C, agitation 200 rpm; for Morphology after 72 h of incubation: 72 h (Aβ40 analogues)
Procedure, shortened: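 Peptide from HFIP films, dissolved in 60 mM NaOH, diluted with water, sonicated 1 min, adjusted to 10 µM in 20 mM sodium phosphate pH 7.4; incubated 25°C with 200 rpm orbital shaking. Aliquots adsorbed 20 min on glow-discharged carbon-coated Formvar grids, wicked, fixed 2.5% glutaraldehyde 4 min, stained 1% uranyl acetate 3 min, air-dried; transmission EM.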

[2] = 5 µM, 37°C, without agitation, ref Ciccotosto et al. 2004; cited from earlier work
[3] = Dynamic light scattering; assay type: physicochemical; settings: 10 µM peptide, pH 7.4, filtered 20 nm, quiescent incubation
Procedure, shortened: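 HFIP-treated peptide films dissolved in 60 mM NaOH, diluted with water, sonicated 1 min, then brought to 10 µM in 20 mM sodium phosphate, pH 7.4. Passed through 20-nm filter before first reading; kept at room temperature, no agitation, up to 14 days. 633-nm He-Ne laser, 90° scattering, multitau correlator; size distribution from regularization deconvolution. Representative of two independent experiments.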

| Substance | Morphology after 24 h of incubation ([1]; 24 h (Aβ42 analogues)) | Morphology initially and after 72 h of incubation [2] | DLS intensity spikes (fibril formation) after 7 days ([3]; 7 days) | Hydrodynamic radius (RH) of particles after 7 days ([3]; DLS, 7 days) | Hydrodynamic radius (RH) of particles after 14 days ([3]; DLS, 14 days) | Morphology after 72 h of incubation [1] |
| --- | --- | --- | --- | --- | --- | --- |
| Aβ42: wild-type amyloid β-protein, 42-residue alloform, synthesized by Fmoc chemistry | abundant fibrils | non-fibrillar morphology | no intensity spikes | the same distribution | 100–200 nm | – |
| [Val^35]Aβ40: Aβ40 analogue with Met^35 substituted by Val | – | – | – | – | – | mixture of oligomers and fibrils |
| Aβ40: wild-type amyloid β-protein, 40-residue alloform, synthesized by Fmoc chemistry | – | – | – | – | – | did not change |
